Measurements published in ChEMBL document CHEMBL4385596, “Fragment-Based Discovery of a Qualified Hit Targeting the Latency-Associated Nuclear Antigen of the Oncogenic Kaposi's Sarcoma-Associated Herpesvirus/Human Herpesvirus 8” (J Med Chem, 2019).
Active and inactive are the calls of the source. The calls are words filed in the database; no cut-off is given here.

Columns and labels:
[1] = Binding affinity to fluorescent labelled LBS2 DNA (unknown origin) by fluorescence polarization assay
Method in brief: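 Fixed concentration of His-tagged oligomerization-deficient LANA DBD mutant (aa1008-1146, 200 nM final) was pre-incubated 60 min with compound. Fluorescein-labelled LBS2 (10 nM final) was then added and incubated 90 min. Buffer was 10 mM HEPES, 150 mM NaCl, 0.005% Tween20, 5% DMSO. Polarization was read at ex 485/em 520 nm. Runs were done with and without LANA to exclude DNA or quenching interference. Duplicates, two independent experiments.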

ORF 73 [2] = target: T1, ORF 73 (Human herpesvirus 8, UniProt O40947); test: (§1) Inhibition of fluorescent labelled LBS2 DNA binding to human herpesvirus 8 C-terminal His-tagged LANA oligomerization deficient mutant DBD (1008 to 1146 residues) expressed in Escherichia coli BL21 (DE3) preincubated for 60 mins followed by fluorescent labelled LBS2 addition and measured after 90 mins by fluorescence polarization assay; parameters: species or system Human gammaherpesvirus 8
Method in brief: (§2)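 FP competition assay. His-tagged LANA DBD mutant (200 nM final) pre-incubated with serially varied compound for 60 min. Fluorescein-labelled LBS1, LBS2 or LBS3 (10 nM final) then added and incubated 90 min. Buffer was 10 mM HEPES, 150 mM NaCl, 0.005% Tween20 with 5% DMSO. Read at excitation 485 nm, emission 520 nm. Duplicates in two independent experiments. Runs without LANA checked for interference. IC50 derived from dose-response.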

[3] = tested on: ORF 73 (Human herpesvirus 8), O40947 [UNDEFINED MUTATION]; test: as §1, with “(DE3) at 1 mM” for “(DE3)”, “assay relative to control” for “assay”; details: Human gammaherpesvirus 8
Method in brief: (§3)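 Single-concentration FP competition assay (1 mM or 500 µM compound). LANA DBD mutant (200 nM final) pre-incubated with compound for 60 min, then fluorescein-labelled LBS2 (10 nM final) added and incubated 90 min. Buffer was HEPES/NaCl/Tween20 with 5% DMSO. Read at excitation 485 nm, emission 520 nm. Percent inhibition from duplicates in two independent experiments.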

[4] = tested on: ORF 73 (Human herpesvirus 8), O40947 [UNDEFINED MUTATION]; test: (§4) Inhibition of 5'-Dy682-labelled LBS1 DNA binding to human herpesvirus 8 C-terminal His-tagged LANA oligomerization deficient mutant DBD (1008 to 1146 residues) expressed in Escherichia coli BL21 (DE3) at 500 uM preincubated for 1 hr followed by 5'-Dy682-labelled LBS1 DNA addition and measured after 30 mins by electrophoretic mobility shift assay; details: Human gammaherpesvirus 8
Method in brief: (§5)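 Native-gel EMSA. LANA DBD mutant (200 nM final) pre-incubated with compound for 1 h at RT in the dark, then Dy-682-labelled LBS1 probe (20 nM) added. Complex and free-probe band intensities normalised to 0–100% inhibition. Run in duplicate; purified GST served as control.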

ORF 73 [5] = target: T1, ORF 73; test: as §1, with “fluorescent labelled LBS3 DNA binding” for “fluorescent labelled LBS2 DNA binding”; parameters: species or system Human gammaherpesvirus 8; method in brief: as §2
ORF 73 [6] = target: T1, ORF 73; test: as §1, with “fluorescent labelled LBS1 DNA binding” for “fluorescent labelled LBS2 DNA binding”; parameters: species or system Human gammaherpesvirus 8; method in brief: as §2
[7] = tested on: ORF 73 (Human herpesvirus 8), O40947 [UNDEFINED MUTATION]; test: as §4, with “of 5'-Dy682-labelled LBS1/LBS2 DNA binding” for “of 5'-Dy682-labelled LBS1 DNA binding”; details: Human gammaherpesvirus 8
Method in brief: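 Native-gel EMSA with a longer Dy-682-labelled probe carrying both LBS1 and LBS2 (20 nM). LANA DBD mutant (200 nM) pre-incubated with compound (500 µM) for 1 h at RT in the dark. Buffer was Tris-HCl pH 7.5 with KCl, MgCl2, DTT, EDTA, glycerol, Tween20, BSA and poly(dI-dC). Band intensities normalised to percent inhibition. Run in duplicate; GST served as control.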

[8] = tested on: ORF 73 (Human herpesvirus 8), O40947 [UNDEFINED MUTATION]; test: as §1, with “(DE3) at 500 uM” for “(DE3)”, “assay relative to control” for “assay”; details: Human gammaherpesvirus 8; method in brief: as §3
[9] = Inhibition of 5'-Dy682-labelled LBS1 DNA binding to GST-tagged LANA C-terminal domain (934 to 1162 residues) preincubated for 1 hr followed by 5'-Dy682-labelled LBS1 DNA addition and measured after 30 mins by electrophoretic mobility shift assay; parameters: species or system Human gammaherpesvirus 8
Method in brief: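 Dose-dependent native-gel EMSA used Dy-682-labelled LBS1 probe with wild-type LANA CTD (aa934-1162). Protein was incubated with compound for 1 h at RT in the dark. IC50 was calculated from band intensities.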

[10] = tested on: ORF 73 (Human herpesvirus 8), O40947 [UNDEFINED MUTATION]; test: Binding affinity to human herpesvirus 8 C-terminal His-tagged LANA oligomerization deficient mutant DBD (1008 to 1146 residues) expressed in Escherichia coli BL21 (DE3) at 1 mM by STD-NMR analysis; details: Human gammaherpesvirus 8
Method in brief: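 STD NMR at 298 K, 500 MHz. Ligand at 1 mM final (40-fold excess) over LANA DBD mutant at 25 µM final. On-resonance irradiation at 0 ppm, off-resonance at -40 ppm. STD effect (I/I0) calculated per ligand proton. A free-compound control spectrum was recorded to check for artefacts.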

ORF 73 [11] = target: T1, ORF 73; test: Binding affinity to human herpesvirus human herpesvirus 8 C-terminal His-tagged LANA oligomerization deficient mutant DBD (1008 to 1146 residues) expressed in Escherichia coli BL21 (DE3) by microscale thermophoresis assay; parameters: species or system Human gammaherpesvirus 8
Method in brief: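 His-tagged LANA DBD mutant labelled with a RED-tris NTA His-tag dye, used at 50 nM. Ligand titrated in a dose-response series starting at 1 mM. Buffer was 10 mM HEPES, 150 mM NaCl, 2 mM DTT, 0.005% Tween20 with 5% DMSO. KD derived from thermophoresis.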

ORF 73 [12] = target: T1, ORF 73; test: as §4, with “(DE3)” for “(DE3) at 500 uM”; parameters: species or system Human gammaherpesvirus 8; method in brief: as §5
Human gammaherpesvirus 8 [13] = test: Binding affinity to wild-type human herpesvirus 8 His-tagged LANA C-terminal domain (934 to 1162 residues) at 500 uM by surface plasmon resonance analysis
Human gammaherpesvirus 8 [14] = test: Binding affinity to wild-type human herpesvirus 8 GST-tagged LANA C-terminal domain (934 to 1162 residues) assessed as change in melting temperature at 500 uM by differential scanning fluorimetry
Method in brief: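 Thermal shift (DSF) used wild-type LANA C-terminal domain (aa934-1162) at 20 µM final and compound at 500 µM final. Buffer was 10 mM PBS pH 7.4, 5% DMSO, 0.05% Tween20. Melting was run in a real-time PCR instrument, and the change in denaturation temperature (TM) was recorded.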

Row | Compound | Activity [1] | inhibition [3] | IC50 (ORF 73 [2]; read-out: IC50) | also measured
1 | CC(=O)OCc1cn(-c2ccc(C(=O)O)cc2)nn1 | inactive |  |  | IC50 (ORF 73 [2]): Not Active
2 | CC(=O)Nc1ccccc1-n1ccnc1 | inactive | 32% |  | 
3 | O=C(O)c1ccc(-n2cc(-c3ccccc3)nn2)cc1 | inactive |  | 232 µM | 
4 | Nc1ccc(-n2cc(-c3ccc(C(=O)O)cc3)nn2)cc1 | inactive |  | 19 µM | 
5 | O=C(O)c1ccc(-n2cc(-c3ccccc3NCC3CCCCC3)nn2)cc1 | inactive |  |  | IC50 (ORF 73 [2]): Not Active
6 | COc1ccccc1-n1ccnc1 | inactive | 15% |  | 
7 | Nc1ccccc1-n1cnc(Br)c1 | inactive | 13% |  | 
8 | Nc1ccccc1-n1cnc2ccccc21 | inactive | 32% |  | 
9 | COCc1cn(-c2ccc(C(=O)OC)cc2)nn1 | inactive |  | 237 µM | 
10 | Nc1ccc(-c2cn(-c3ccc(C(=O)O)cc3)nn2)cc1 | inactive |  | 14 µM | inhibition [4]: Active; IC50 (ORF 73 [5]): 12 µM; IC50 (ORF 73 [6]): 19 µM; inhibition [7]: Active
11 | O=[N+]([O-])c1ccccc1-n1ccnc1 | inactive | 74% |  | 
12 | O=C(O)c1ccccc1-n1ccnc1 |  | 50% | 333 µM | 
13 | O=C(O)c1ccc(-n2cc(-c3ccc(NCC4CCCCC4)cc3)nn2)cc1 | inactive |  |  | IC50 (ORF 73 [2]): Not Active
14 | Nc1cccc(-c2cn(-c3ccccc3)nn2)c1 | inactive |  |  | IC50 (ORF 73 [2]): Not Active
15 | O=C(O)c1cccc(-n2ccnc2)c1 | inactive | 19% |  | 
16 | O=C(O)c1ccc(-n2ccnn2)cc1 | inactive | 35% |  | 
17 | COc1ccc(-c2cn(-c3ccc(C(=O)O)cc3)nn2)cc1 | inactive |  |  | inhibition [8]: 20%
18 | Oc1ccccc1-n1ccnc1 | inactive | 51% |  | 
19 | O=C(O)c1ccccc1-n1ccnn1 | inactive | 12% |  | 
20 | O=C(O)c1ccc(-n2cc(CO)nn2)cc1 | inactive |  | 79 µM | 
21 | O=C(O)c1ccc(-c2cn(-c3ccc(O)cc3)nn2)cc1 | inactive |  | 52 µM | 
22 | O=C(O)c1ccc(-n2cc(-c3ccc(CO)cc3)nn2)cc1 | inactive |  | 27 µM | 
23 | O=C(O)c1ccc(-n2cc(C3(O)CCCC3)nn2)cc1 | inactive |  | 159 µM | inhibition [4]: inactive; IC50 (ORF 73 [5]): 39 µM; IC50 (ORF 73 [6]): 104 µM; inhibition [7]: inactive

Row | Compound | Activity [1] | inhibition [3] | IC50 (ORF 73 [2]; read-out: IC50) | also measured
24 | COCc1cn(-c2ccc(C(=O)O)cc2)nn1 | inactive |  | 210 µM | 
25 | O=C(O)c1ccc(-n2cc(-c3cccc(NCC4CCCCC4)c3)nn2)cc1 | inactive |  |  | IC50 (ORF 73 [2]): Not Active
26 | COC(=O)c1cn(-c2ccc(C(=O)O)cc2)nn1 | inactive |  | 163 µM | 
27 | O=C(O)c1ccc(-c2cn(-c3cccnc3)nn2)cc1 | inactive |  | 17 µM | inhibition [4]: Active; IC50 [9]: 435 µM; IC50 (ORF 73 [5]): 19 µM; IC50 (ORF 73 [6]): 20 µM; inhibition [7]: Active; Activity [10]: Active; Kd (ORF 73 [11]): 23 µM; IC50 (ORF 73 [12]): 426 µM
28 | NCc1cn(-c2ccc(C(=O)O)cc2)nn1 | inactive |  | 30 µM | 
29 | Nc1ccccc1-c1cn(-c2ccc(C(=O)O)cc2)nn1 | inactive |  | 28 µM | inhibition [4]: Active; IC50 (ORF 73 [5]): 26 µM; IC50 (ORF 73 [6]): 25 µM; inhibition [7]: Active
30 | Nc1ccc(-n2ccnc2)cc1 | inactive | inactive |  | 
31 | Nc1cccc(-c2cn(-c3ccc(C(=O)O)cc3)nn2)c1 | inactive |  | 109 µM | inhibition [4]: inactive; IC50 (ORF 73 [5]): 106 µM; IC50 (ORF 73 [6]): 136 µM; inhibition [7]: inactive
32 | COC(=O)c1ccc(-n2cc(CO)nn2)cc1 | inactive |  | 84 µM | 
33 | O=C(O)c1cccc(-n2ccnn2)c1 | inactive | 98% |  | 
34 | O=C(O)c1ccc(-n2ccnc2)cc1 | inactive | 13% |  | 
35 | O=C(O)c1ccc(-n2cc(-c3cccc(NCCc4ccccc4)c3)nn2)cc1 | inactive |  |  | IC50 (ORF 73 [2]): Not Active
36 | O=[N+]([O-])c1cccc(-n2ccnc2)c1 | inactive | 21% |  | 
37 | Cc1cn(-c2ccccc2N)cn1 | inactive | 91% |  | 
38 | Nc1cccc(-n2ccnc2)c1 | inactive | inactive |  | 
39 | O=[N+]([O-])c1ccc(-n2ccnc2)cc1 | inactive | 22% |  | 
40 | O=C(O)c1cccc(-n2cc(-c3ccccc3)nn2)c1 | inactive | 43% |  | 
41 | O=C(O)c1ccc(-n2cc(C3CC3)nn2)cc1 | inactive |  | 694 µM | 
42 | O=C(O)c1ccccc1-n1cc(-c2ccccc2)nn1 | inactive | 13% |  | 
43 | O=C(O)c1ccc(-n2cc(-c3cccc(NCCN4CCOCC4)c3)nn2)cc1 | inactive |  |  | IC50 (ORF 73 [2]): Not Active
44 | Nc1ccccc1-n1ccnc1 | inactive | 25% |  | Activity (Human gammaherpesvirus 8 [13]): 15.7 RU; ΔTm (Human gammaherpesvirus 8 [14]): -1.8 °C
45 | Nc1ccccc1-n1cc(-c2ccc(C(=O)O)cc2)nn1 | inactive |  | 18 µM | inhibition [4]: Active; IC50 (ORF 73 [5]): 26 µM; IC50 (ORF 73 [6]): 25 µM; inhibition [7]: Active
